Test [1] is described as follows: Antitumor activity against mouse EAC cells assessed as non viable cells at 10 ug/mL after 2 hrs by trypan blue exclusion test. In kind it is functional, Ehrlich. In a few lines: (§1)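 Cells came from the ascitic fluid of preinoculated female Swiss albino mice and were suspended in medium with glutamine, fetal calf serum and antibiotics. Compound from DMSO dilutions was added as 0.1 mL, equal to the stated µg level, to medium plus 0.1 mL cell suspension (2 × 10^6). After 2 h at 37 °C, the percentage of non-viable cells was counted by trypan blue exclusion.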

Test [2] is described as follows: Antitumor activity against mouse EAC cells assessed as non viable cells after 2 hrs by trypan blue exclusion test. It is filed as functional, cell-based. Particulars: Ehrlich. The method, boiled down:
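EAC cells were aspirated from the ascitic fluid of preinoculated female Swiss albino mice and suspended in medium containing glutamine, fetal calf serum, streptomycin and penicillin. Tubes received compound from DMSO dilutions (0.1 mL, corresponding to 100, 50, 25 or 10 µg) plus 0.1 mL cells and were held at 37 °C for 2 h. Non-viable cells were counted by trypan blue exclusion, and IC50 was read from the survival-versus-concentration curve.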

Test [3] is described as follows: Antitumor activity against mouse EAC cells assessed as non viable cells at 50 ug/mL after 2 hrs by trypan blue exclusion test. It is filed as functional, Ehrlich. In a few lines: as §1
Test [4] can be described thus: Antitumor activity against mouse EAC cells assessed as non viable cells at 25 ug/mL after 2 hrs by trypan blue exclusion test. It is filed as functional, Ehrlich. The method, boiled down:
as §1

Test [5] is described as follows: Antitumor activity against mouse EAC cells assessed as non viable cells at 100 ug/mL after 2 hrs by trypan blue exclusion test. In kind it is functional, Ehrlich. The method, boiled down: as §1

≈ marks a conversion by molar mass, not a printed value.

A word on the IC50: it is the concentration needed to halve the response being measured. With `N#CC1=C(N)N(c2ccc(S(N)(=O)=O)cc2)C2=C(C(=O)CCC2)C1/C=C/c1ccccc1` (stereo not given), the Activity in test [1] was 2%; in test [3], 40%; in test [4] it was 10%; in test [5], 45%. Besides, the concentration for half-maximal inhibition (IC50) in test [2] is greater than 100 µg/mL.
As to `Cc1ccc(C2C(C#N)=C(N)N(c3ccc(S(N)(=O)=O)cc3)C3=C2C(=O)CCC3)cc1` (stereo not given), the Activity in test [1] stood at 30%; in test [3] it was 50%; in test [4], 30%; in test [5], 100%. Also, the IC50 in test [2] is 50 µg/mL (≈ 115 µM).
Turning to `N#CC1=C(N)N(c2ccc(S(N)(=O)=O)cc2)C2=C(C(=O)CCC2)C1c1ccc(O)cc1` (stereo not given), the Activity in test [1] was 90%; in test [3], 100%; in test [4], 95%; in test [5], 100%. In test [2], the IC50 is 3 µg/mL (≈ 6.87 µM).
In the case of `COc1ccccc1C1C(C#N)=C(N)N(c2ccc(S(N)(=O)=O)cc2)C2=C1C(=O)CCC2` (stereo not given), the Activity in test [1], in test [3], in test [4] and in test [5] was 0% each time. The IC50 in test [2] was greater than 100 µg/mL.
For the molecule `N#CC1=C(N)N(c2ccc(S(N)(=O)=O)cc2)C2=C(C(=O)CCC2)C1c1ccccc1` (stereo not given), the Activity in test [1] came out at 10%; in test [3], 40%; in test [4], 30%; in test [5], 40%. In addition, the IC50 in test [2] was greater than 100 µg/mL.
Turning to `Cc1ccc(C2C(C#N)=C(N)N(c3ccc(S(N)(=O)=O)cc3)C3=C2C(=O)CCC3)o1` (stereo not given), the Activity in test [1] turned out to be 2%; in test [3], 40%; in test [4], 10%; in test [5], 45%. Further, the concentration for half-maximal inhibition (IC50) in test [2] is greater than 100 µg/mL.
For the molecule `N#CC1=C(N)N(c2ccc(S(N)(=O)=O)cc2)C2=C(C(=O)CCC2)C1c1cccs1` (stereo not given), the Activity was found to be 70% in test [1], 88% in test [3], 80% in test [4] and 100% in test [5]. Moreover, in test [2], the IC50 was 5 µg/mL (≈ 11.7 µM).
For `COc1ccc(C2C(C#N)=C(N)N(c3ccc(S(N)(=O)=O)cc3)C3=C2C(=O)CCC3)c2ccccc12` (stereo not given), the Activity in test [1] was determined as 10%; in test [3] it was 30%; in test [4], 10%; in test [5] it was 90%. Also, in test [2], the half-inhibitory concentration (IC50) was 70 µg/mL (≈ 140 µM).
As to `N#CC1=C(N)N(c2ccc(S(N)(=O)=O)cc2)C2=C(C(=O)CCC2)C1c1ccco1` (stereo not given), the Activity stood at 0% in test [1], 5% in test [3], 0% in test [4] and 10% in test [5]. In addition, the IC50 in test [2] was greater than 100 µg/mL.
With `COc1ccc(C2C(C#N)=C(N)N(c3ccc(S(N)(=O)=O)cc3)C3=C2C(=O)CCC3)cc1` (stereo not given), the Activity in test [1] amounted to 30%; in test [3] it was 90%; in test [4], 50%; in test [5] it was 100%. Further, the IC50 in test [2] was 25 µg/mL (≈ 55.5 µM).
For the molecule `N#CC1=C(N)N(c2ccc(S(N)(=O)=O)cc2)C2=C(C(=O)CCC2)C1c1ccc([N+](=O)[O-])cc1` (stereo not given), the Activity in test [1] is 85%; in test [3], 95%; in test [4] it was 80%; in test [5], 100%. Also, the IC50 in test [2] came to 2.5 µg/mL (≈ 5.37 µM).
For `COc1cc(OC)c(C2C(C#N)=C(N)N(c3ccc(S(N)(=O)=O)cc3)C3=C2C(=O)CCC3)cc1OC` (stereo not given), in that order: 40%, 100%, 72%, 100% and 12 µg/mL (≈ 23.5 µM).
For `CCOc1cc(C2C(C#N)=C(N)N(c3ccc(S(N)(=O)=O)cc3)C3=C2C(=O)CCC3)ccc1OC` (stereo not given), in that order: 50%, 70%, 60%, 100% and 10 µg/mL (≈ 20.2 µM).
The corresponding values for `COc1cc(C2C(C#N)=C(N)N(c3ccc(S(N)(=O)=O)cc3)C3=C2C(=O)CCC3)ccc1O` (stereo not given) are 0%, 90%, 50%, 100% and 25 µg/mL (≈ 53.6 µM).
`N#CC1=C(N)N(c2ccc(S(N)(=O)=O)cc2)C2=C(C(=O)CCC2)C1c1cccc([N+](=O)[O-])c1` (stereo not given): the Activity in test [1] is given as 42%; in test [3], 73%; in test [4], 50%; in test [5], 71%. Further, the IC50 in test [2] was determined as 25 µg/mL (≈ 53.7 µM).
For `N#CC1=C(N)N(c2ccc(S(N)(=O)=O)cc2)C2=C(C(=O)CCC2)C1c1c(O)ccc2ccccc12` (stereo not given), in that order: 0%, 5%, 0%, 15% and greater than 100 µg/mL.
As for `COc1ccc2ccccc2c1C1C(C#N)=C(N)N(c2ccc(S(N)(=O)=O)cc2)C2=C1C(=O)CCC2` (stereo not given), the Activity in test [1] is 40%; in test [3], 70%; in test [4], 62%; in test [5] it was 80%. Also, the IC50 in test [2] was 12.5 µg/mL (≈ 25 µM).
As to `N#CC1=C(N)N(c2ccc(S(N)(=O)=O)cc2)C2=C(C(=O)CCC2)C1c1ccc(Cl)cc1Cl` (stereo not given), the Activity in test [1] is given as 40%; in test [3], 65%; in test [4], 50%; in test [5], 95%. The IC50 in test [2] is 25 µg/mL (≈ 51.1 µM).
Consider `COc1cccc2c1C(=O)c1c(O)c3c(c(O)c1C2=O)C[C@@](O)(C(=O)CO)C[C@@H]3O[C@H]1C[C@H](N)[C@H](O)[C@H](C)O1` [DOXORUBICIN], for which the Activity in test [1] is 20%; in test [3] it was 60%; in test [4] it was 39%; in test [5], 100%. In addition, in test [2], the IC50 amounted to 37.5 µg/mL (≈ 69 µM).
